Measured values reported in ChEMBL document CHEMBL4196021, “Targeting G-quadruplex DNA structures in the telomere and oncogene promoter regions by benzimidazole‒carbazole ligands” (Eur J Med Chem, 2018).
Calls of active or inactive are those of the source. No cut-off for these calls is given here.

Experiments:
[1] = tested on: Quadruplex DNA; assay: Binding affinity to human c-Kit1 G-quadruplex DNA at 0.6 uM after 5 mins in presence of KCl by fluorescence spectroscopic method; type: nucleic-acid assay
In short: (§1)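 Fluorescence titration at 25 °C with 0.6 µM ligand in 10 mM Tris-HCl pH 7.4, 100 mM KCl, 0.1 mM EDTA. Preformed G4 DNA was added stepwise, with 5 min incubation before each spectrum. Excitation 330 nm; emission 350–550 nm, slit 5 nm.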

[2] = tested on: Quadruplex DNA; assay: Binding affinity to human telomeric G-quadruplex DNA at 0.6 uM after 5 mins in presence of KCl by fluorescence spectroscopic method; type: nucleic-acid assay; in short: as §1
[3] = tested on: Quadruplex DNA; assay: Binding affinity to human c-Kit1 G-quadruplex DNA assessed as stabilization of parallel stranded topology after 5 mins in presence of KCl by CD spectroscopic method; type: nucleic-acid assay
In short: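 CD spectra of 5 µM G4 DNA in 10 mM Tris-HCl pH 7.4, 100 mM KCl, 0.1 mM EDTA, with or without ligand. Mixtures were heated 95 °C for 5 min and slowly cooled to room temperature. Recorded 200–400 nm at 25 °C, 100 nm/min, 2 s response, 1 cm cell; average of three scans.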

[4] = target: Quadruplex DNA; assay: Displacement of thiazole orange from human c-Myc G-quadruplex DNA after 5 mins in presence of KCl by fluorescence assay; type: nucleic-acid assay
In short: (§2)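 Thiazole orange displacement from a G4 DNA–TO complex (1 µM TO + 0.5 µM G4 DNA) in 10 mM Tris-HCl pH 7.4, 100 mM KCl, 0.1 mM EDTA. Ligand was added in increasing steps, with 5 min incubation each. Fluorescence read at ex 501/em 531 nm; % displacement = 100 − (Ft/F0 × 100). DC50 is the ligand concentration giving 50% displacement, read from plots; average of two independent experiments.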

[5] = target: Quadruplex DNA; assay: Displacement of thiazole orange from human Bcl2 G-quadruplex DNA after 5 mins in presence of KCl by fluorescence assay; type: nucleic-acid assay; in short: as §2
[6] = tested on: Calf thymus DNA; assay: Displacement of thiazole orange from calf thymus duplex DNA after 5 mins in presence of KCl by fluorescence assay; type: nucleic-acid assay, Bos taurus
[7] = tested on: Quadruplex DNA; assay: Binding affinity to human telomeric G-quadruplex DNA assessed as change in melting temperature in presence of KCl by CD spectroscopic method; type: nucleic-acid assay
In short: (§3)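 CD melting of 5 µM G4 DNA in 10 mM Tris-HCl pH 7.4, 25 mM KCl, 0.1 mM EDTA. Ligand was present during folding (heating, slow cooling). Spectra 200–400 nm over 20–96 °C in 2 °C steps, buffer blank subtracted. Tm was taken from normalized ellipticity at the positive maximum (262 nm for promoter G4s). ΔTm = ligand-bound minus DNA alone; average of two independent experiments.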

[8] = tested on: Quadruplex DNA; assay: Binding affinity to human c-Kit2 G-quadruplex DNA assessed as change in melting temperature in presence of KCl by CD spectroscopic method; type: nucleic-acid assay; in short: as §3
[9] = tested on: Quadruplex DNA; assay: Binding affinity to human VEGF G-quadruplex DNA assessed as change in melting temperature in presence of KCl by CD spectroscopic method; type: nucleic-acid assay; in short: as §3
[10] = tested on: Quadruplex DNA; assay: Stabilization of c-Myc G-quadruplex DNA in human HeLa cells assessed as decrease in c-Myc mRNA level at 10 uM after 24 hrs by RT-PCR method relative to control; type: cell-based; design: scale not given: the % may be the effect or the level left
In short: (§4)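 HeLa cells exposed to increasing ligand concentrations (5 and 10 µM named) for 24 h, with DMSO-treated cells as control. Total RNA was extracted with TRI reagent and DNase I-treated. c-MYC and VEGF transcripts were quantified by qRT-PCR, normalized to GAPDH, and expressed as relative fold change.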

[11] = tested on: Quadruplex DNA; assay: Stabilization of VEGF G-quadruplex DNA in human HeLa cells assessed as decrease in VEGF mRNA level after 24 hrs by RT-PCR method; type: cell-based; in short: as §4
[12] = tested on: Quadruplex DNA; assay: Stabilization of VEGF G-quadruplex DNA in human HeLa cells assessed as decrease in VEGF mRNA level at 10 uM after 24 hrs by RT-PCR method relative to control; type: cell-based; design: scale not given: the % may be the effect or the level left; in short: as §4
[13] = tested on: MCF7; assay: Cytotoxicity against human MCF7 cells assessed as reduction in cell viability after 72 hrs by MTT assay; type: functional, cell-based
In short: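 HeLa and MCF7 cells in log phase were seeded for 24 h, then exposed to a range of ligand concentrations for 72 h. MTT (5 mg/ml stock) was added for 4 h, formazan dissolved in DMSO, and absorbance read at 570 nm. Three independent experiments in triplicate, mean ± SD.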

SMILES: CN(C)CCCCn1c2ccc(-c3nc4ccc(N5CCN(CCO)CC5)cc4[nH]3)cc2c2cc(-c3nc4ccc(N5CCN(CCO)CC5)cc4[nH]3)ccc21
- Activity [1]: Active
- Activity [2]: Active
- Activity [3]: Active
- DC50 [4]: 0.83 µM
- DC50 [5]: 1.39 µM
- DC50 [6]: 6.94 µM
- ΔTm [7]: 21.3 °C
- ΔTm [8]: 23.3 °C
- ΔTm [9]: 11.3 °C
- Activity [10]: 71%
- Activity [11]: Dose-dependent effect
- Activity [12]: 68%
- Activity [13]: Dose-dependent effect
- IC50 ([13]; MCF7, 72 h): 11.4 µM
